Laboratory results taken from ChEMBL document CHEMBL1155457, “Discovery of the dual orexin receptor antagonist [(7R)-4-(5-chloro-1,3-benzoxazol-2-yl)-7-methyl-1,4-diazepan-1-yl][5-methyl-2-(2H-1,2,3-triazol-2-yl)phenyl]methanone (MK-4305) for the treatment of insomnia” (J Med Chem, 2010).
Active and inactive are the calls of the source. No cut-off for these calls is given here.

Tests used:
[1] = target: T1, Orexin/Hypocretin receptor type 1 (Homo sapiens, UniProt O43613); test: Displacement of [3H](S)-N-(biphenyl-2-yl)-1-(2-(1-methyl-1H-benzo[d]imidazol-2-ylthio)acetyl)pyrrolidine-2-carboxamide from human OX1R expressed in CHO cells after 3 hrs by scintillation counting; format: cell-based
T1 sequence (O43613 whole entry): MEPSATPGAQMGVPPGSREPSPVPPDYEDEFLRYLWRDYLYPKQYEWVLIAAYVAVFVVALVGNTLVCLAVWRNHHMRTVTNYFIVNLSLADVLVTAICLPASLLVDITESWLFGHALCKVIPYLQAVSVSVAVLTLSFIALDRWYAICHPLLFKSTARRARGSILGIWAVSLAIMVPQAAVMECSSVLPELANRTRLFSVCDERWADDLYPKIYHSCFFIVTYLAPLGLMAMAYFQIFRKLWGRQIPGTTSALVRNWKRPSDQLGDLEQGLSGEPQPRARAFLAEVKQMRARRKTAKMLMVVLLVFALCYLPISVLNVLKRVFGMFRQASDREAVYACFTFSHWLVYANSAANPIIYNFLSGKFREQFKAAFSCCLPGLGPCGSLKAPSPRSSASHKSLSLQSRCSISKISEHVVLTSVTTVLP

[2] = target: T1, Orexin/Hypocretin receptor type 1; test: Displacement of [3H]N-cyclobutyl-5-methyl-N-(2-(1-methyl-1H-benzo[d]imidazol-2-ylthio)ethyl)-2-(2H-1,2,3-triazol-2-yl)benzamide from human OX1R expressed in CHO cells after 20 hrs by scintillation counting; format: cell-based
Orexin receptor type 2 [3] = target: T2, Orexin receptor type 2 (Homo sapiens, UniProt O43614); test: Displacement of [3H](S)-N-(2-(1H-pyrrol-1-yl)phenyl)-1-(2-(1-methyl-1H-benzo[d]imidazol-2-ylthio)acetyl)pyrrolidine-2-carboxamide from human OX2R expressed in CHO cells after 3 hrs by scintillation counting; format: cell-based
T2 sequence (O43614 whole entry): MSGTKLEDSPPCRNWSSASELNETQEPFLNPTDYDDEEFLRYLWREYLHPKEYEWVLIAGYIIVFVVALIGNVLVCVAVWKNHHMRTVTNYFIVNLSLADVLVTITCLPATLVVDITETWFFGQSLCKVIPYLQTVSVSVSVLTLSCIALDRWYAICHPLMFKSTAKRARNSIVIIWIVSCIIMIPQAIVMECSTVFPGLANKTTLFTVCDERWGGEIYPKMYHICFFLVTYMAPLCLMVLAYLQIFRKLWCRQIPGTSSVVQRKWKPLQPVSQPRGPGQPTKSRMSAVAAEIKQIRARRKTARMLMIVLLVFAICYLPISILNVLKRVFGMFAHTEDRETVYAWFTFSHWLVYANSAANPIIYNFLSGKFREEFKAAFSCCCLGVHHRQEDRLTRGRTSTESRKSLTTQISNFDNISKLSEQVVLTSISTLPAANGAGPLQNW

[4] = target: T1, Orexin/Hypocretin receptor type 1; test: Antagonist activity at human OX1R expressed in CHO cells assessed as inhibition of orexin-A-induced intracellular calcium mobilization after 5 mins by FLIPR assay; format: functional, cell-based
Orexin receptor type 2 [5] = target: T2, Orexin receptor type 2; test: Antagonist activity at human OX2R expressed in CHO cells assessed as inhibition of orexin-A-induced intracellular calcium mobilization after 5 mins by FLIPR assay; format: functional, cell-based
[6] = Clearance in dog at 0.5 mg/kg, iv; format: ADME, organism-based, Canis lupus familiaris; parameters: dose 0.5 mg/kg, route intravenous; conditions: in vivo
How it was run: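 Dogs received an IV dose with DMSO as vehicle (n = 3). Clearance was derived from plasma pharmacokinetics.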

[7] = Lipophilicity, log P of the compound; format: physicochemical; conditions: octanol/water
Rattus norvegicus [8] = test: Antiinsomnic activity in Sprague-Dawley rat assessed as decrease in active wake duration at 30 mg/kg/day, po measured with 3 to 4 hrs post last dose; format: functional, organism-based
How it was run: (§1)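 Telemetry-implanted rats with ECoG and EMG electrodes placed under isoflurane, recovered at least two weeks, 12 h light:dark cycle. 30 mg/kg free base suspended in 20% aqueous TPGS given by oral gavage 5 h into the active phase. Crossover design with four rats, one week on drug and one on vehicle. Automated staging in 30 min bins, averaged over seven nights, mixed ANOVA.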

Rattus norvegicus [9] = test: Antiinsomnic activity in Sprague-Dawley rat assessed as increase in rapid-eye movement at 30 mg/kg/day, po measured with 3 to 4 hrs post last dose; format: functional, organism-based; how it was run: as §1
Rattus norvegicus [10] = test: Antiinsomnic activity in Sprague-Dawley rat assessed as increase in delta sleep duration at 30 mg/kg/day, po measured with 3 to 4 hrs post last dose; format: functional, organism-based; how it was run: as §1
Rattus norvegicus [11] = test: Antiinsomnic activity in Sprague-Dawley rat assessed as decrease in light sleep duration at 30 mg/kg/day, po measured with 3 to 4 hrs post last dose; format: functional, organism-based; how it was run: as §1
[12] = Cmax in Sprague-Dawley rat CSF at 30 mg/kg/day, po; format: ADME, organism-based, Cerebrospinal fluid; parameters: dose 30 mg/kg/day, route oral
[13] = Drug level in Sprague-Dawley rat CSF at 30 mg/kg/day, po; format: ADME, organism-based, Cerebrospinal fluid; parameters: route oral; conditions: in vivo, read-out: Drug uptake
Rattus norvegicus [14] = test: In vivo occupancy of human OX2R ubiquitously overexpressed in iv dosed transgenic rat after 30 mins; format: functional
How it was run: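 Transgenic human OX2R rats were infused IV over 30 min at 0.1-2.0 mg/kg in 25% hydroxypropyl-β-cyclodextrin, then sacrificed. Brain homogenate at 10 mg tissue/mL was incubated with 200 pM radioligand at room temperature and filtered at 2-15 min. Nonspecific binding was set with 1 μM unlabeled DORA. Occupancy = (1 - slope_drug/slope_vehicle) × 100; Occ90 came from nonlinear fit.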

[15] = Drug level in human OX2R overexpressing transgenic rat plasma at 1.34 mg/kg, iv after 30 mins; format: ADME, organism-based; parameters: dose 1.34 mg/kg, route intravenous; conditions: read-out: Drug uptake
How it was run: (§2)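 Transgenic rats expressing human OX2R received a 30 min IV infusion, 0.1-2.0 mg/kg, in 25% hydroxypropyl-β-cyclodextrin. They were then sacrificed, and brain, plasma and CSF were frozen. Drug levels were measured by LCMS.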

[16] = Drug level in human OX2R overexpressing transgenic rat brain at 1.34 mg/kg, iv after 30 mins; format: ADME, organism-based; parameters: dose 1.34 mg/kg, route intravenous; conditions: read-out: Drug uptake; how it was run: as §2
[17] = Drug level in human OX2R overexpressing transgenic rat CSF at 1.34 mg/kg, iv after 30 mins; format: ADME, organism-based, Cerebrospinal fluid; parameters: dose 1.34 mg/kg, route intravenous; conditions: read-out: Drug uptake; how it was run: as §2
Rattus norvegicus [18] = test: In vivo occupancy of human OX2R ubiquitously overexpressed in transgenic rat at 30 mg/kg/day, iv after 30 mins; format: functional
[19] = Thermal stability of the compound; format: physicochemical
[20] = Chemical stability in pH-dependent solution; format: physicochemical
[21] = Aqueous solubility of the compound; format: physicochemical; conditions: buffer
[22] = Genotoxicity in Salmonella Typhimurium by Ames test; format: toxicity; conditions: salmonella enterica subsp. enterica serovar typhimurium
Canis familiaris = species on record: Canis familiaris; test: Cardiotoxicity in dog; format: toxicity, organism-based, Canis lupus familiaris; conditions: in vivo
[23] = Plasma protein binding in rat; format: ADME, cell-free; conditions: read-out: PPB
[24] = Plasma protein binding in human; format: ADME, cell-free; conditions: read-out: PPB
Rattus norvegicus [25] = test: Clearance in rat at 2 mg/kg, iv; format: ADME, organism-based; parameters: dose 2 mg/kg, route intravenous; conditions: in vivo
How it was run: (§3)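 IV PK in DMSO vehicle: rat at 2 mg/kg, dog at 0.5 mg/kg. Clearance, Vd_ss and terminal half-life were derived from plasma levels.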

[26] = Volume of distribution at steady state in rat at 2 mg/kg, iv; format: ADME, organism-based; parameters: dose 2 mg/kg, route intravenous; conditions: in vivo, read-out: Vdss; how it was run: as §3
[27] = Terminal half life in rat at 2 mg/kg, iv; format: ADME, organism-based; parameters: dose 2 mg/kg, route intravenous; conditions: in vivo, read-out: beta t1/2 (converted); how it was run: as §3
[28] = Volume of distribution at steady state in dog at 0.5 mg/kg, iv; format: ADME, organism-based, Canis lupus familiaris; parameters: dose 0.5 mg/kg, route intravenous; conditions: in vivo, read-out: Vdss; how it was run: as §3
[29] = Terminal half life in dog at 0.5 mg/kg, iv; format: ADME, organism-based, Canis lupus familiaris; parameters: dose 0.5 mg/kg, route intravenous; conditions: in vivo, read-out: beta t1/2 (converted); how it was run: as §3
[30] = AUC in dog at 3 mg/kg, po; format: ADME, organism-based, Canis lupus familiaris; parameters: dose 3 mg/kg, route oral; conditions: plasma
[31] = Cmax in dog at 3 mg/kg, po; format: ADME, organism-based, Canis lupus familiaris; parameters: dose 3 mg/kg, route oral; conditions: in vivo
[32] = Oral bioavailability in dog at 3 mg/kg; format: ADME, organism-based, Canis lupus familiaris; conditions: in vivo
[33] = Tmax in dog at 3 mg/kg, po; format: ADME, organism-based, Canis lupus familiaris; parameters: dose 3 mg/kg, route oral; conditions: in vivo
[34] = AUC in rat at 10 mg/kg, po; format: ADME, organism-based; parameters: dose 10 mg/kg, route oral; conditions: plasma
[35] = Cmax in rat at 10 mg/kg, po; format: ADME, organism-based; parameters: dose 10 mg/kg, route oral; conditions: in vivo
[36] = Tmax in rat at 10 mg/kg, po; format: ADME, organism-based; parameters: dose 10 mg/kg, route oral; conditions: in vivo
[37] = Oral bioavailability in rat at 10 mg/kg; format: ADME, organism-based; conditions: in vivo

Cc1ccc(-n2nccn2)c(C(=O)N2CCN(c3nc4ccccc4o3)CC[C@H]2C)c1
Ki [1]: 4.1 nM | Ki [2]: 4.1 nM | Ki (Orexin receptor type 2 [3]): 3.2 nM | IC50 [4]: 24 nM | IC50 (Orexin receptor type 2 [5]): 57 nM | clearance [6]: 2.4 mL/min/kg

Cc1ccc(-n2nccn2)c(C(=O)N2CCN(c3nc4cc(Cl)ccc4o3)CC[C@H]2C)c1 [SUVOREXANT]
logP [7]: 3.6 | Activity (Rattus norvegicus [8]): Active | Activity (Rattus norvegicus [9]): Active | Activity (Rattus norvegicus [10]): Active | Activity (Rattus norvegicus [11]): Active | Cmax [12]: 2100 nM | concentration [13]: 21 nM | Activity (Rattus norvegicus [14]): 1.34 mg/kg | concentration at 0.5 h [15]: 1070 nM | concentration at 0.5 h [16]: 1180 nM | concentration at 0.5 h [17]: 13 nM | Activity (Rattus norvegicus [18]): >90% | Stability [19]: Stable | Stability [20]: Stable | solubility [21]: Soluble | Activity [22]: Non-toxic | Activity (Canis familiaris): Non-toxic | fraction unbound [23]: 0.01 | fraction unbound [24]: 0.01 | clearance (Rattus norvegicus [25]): 44 mL/min/kg | Vd [26]: 2.6 L/kg | half-life [27]: 36 min | clearance [6]: 4 mL/min/kg | Vd [28]: 0.8 L/kg | half-life [29]: 198 min | AUC [30]: 16.9 µM·h | Cmax [31]: 3200 nM | bioavailability [32]: 56% | Tmax [33]: 30 min | AUC [34]: 1.7 µM·h | Cmax [35]: 480 nM | Tmax [36]: 30 min | bioavailability [37]: 19%
